Active and inactive are the calls of the source. No cut-off for these calls is given here.

One may read the IC50 as the point on the concentration scale where inhibition reaches its midpoint.

Test [1] in a line: Cytotoxicity against human 70N cells by SRB assay. In kind it is cell-based. The gist of the method: (§1)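 Cells washed in PBS, resuspended in DFCI-1 medium and seeded in triplicate at 4000/0.2 mL/well. After 24 h attachment (37 °C, 6.5% CO2), cells got 0.1–40.0 μM compound (DMSO below 0.2% final; DMSO controls) for 48 h. Cells were then PBS-washed and SRB-stained, and dye was redissolved in 10 mM Tris·HCl and read at 550 nm. IC50 taken as 50% reduction of relative cell number.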
(In general: The SRB assay estimates cell density from bound dye.)

Test [2] relates to MDA-MB-435. The experiment in a line: Cytotoxicity against human MDA-MB-435 cells at 2.3 uM treated for 24 hrs and subsequently cultured in drug-free medium for 96 hrs by SRB assay. It is filed as functional, cell-based. The gist of the method: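 MDA-MB-435 cells in DFCI-1 medium, seeded in triplicate at 4000/well and attached 24 h at 37 °C. Exposed to 2.3 μM compound for 24 h at 37 °C, then cultured in drug-free DFCI-1 medium for 96 h. Viability read by SRB staining with absorbance at 550 nm.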

The test system of test [3] is MDA-MB-435. The experiment in a line: Cytotoxicity against human MDA-MB-435 cells by SRB assay. It is filed as functional, cell-based. In a few lines:
as §1

Test [4] deals with MDA-MB-231. Briefly: Cytotoxicity against human MDA-MB-231 cells by SRB assay. In kind it is functional, cell-based. In a few lines:
as §1

Test [5] deals with MDA-MB-231. The experiment in a line: Cytotoxicity against human MDA-MB-231 cells assessed as change from polarized to spherical cellular morphology by SRB assay. In kind it is functional, cell-based.
The subject of test [6] is MDA-MB-435. The experiment in a line: Induction of apoptosis in human MDA-MB-435 cells assessed as change in nuclear morphology at 2.3 uM by fluorescence microscopy. It is filed as functional, cell-based. In a few lines: (§2)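 MDA-MB-435 cells plated in DFCI-1 medium at (3-5) × 10^4 cells/35-mm dish and attached 24 h (37 °C, 6.5% CO2). Treated 48 h, then attached cells were examined by fluorescence microscopy for nuclear shrinkage and chromatin condensation or fragmentation. 50 nM paclitaxel served as positive control.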

Test [7] has as its system MDA-MB-435. Briefly: Cytotoxicity against human MDA-MB-435 cells assessed as change from polarized to spherical cellular morphology by SRB assay. In kind it is functional, cell-based.
The subject of test [8] is MDA-MB-435. Briefly: Induction of apoptosis in human MDA-MB-435 cells assessed as change in nuclear morphology at 50 nM by fluorescence microscopy. In kind it is functional, cell-based. In a few lines: as §2

For the molecule `CC1=C2CC[C@]3(C)[C@H](CC=C4[C@@H]5CC(C)(C)CC[C@@H]5C(=O)[C@H](O)[C@]43C)[C@@]2(C)C=C(O)C1=O` [REMANGILONE A], the results for the IC50 (in test [1]; in the test on MDA-MB-435 [3]; in the test on MDA-MB-231 [4]) were 40.5 µM, 8.5 µM and 6.6 µM, respectively. For the same molecule, the outcome in the test on MDA-MB-435 [2], in the test on MDA-MB-231 [5], in the test with MDA-MB-435 [6] and in the test with MDA-MB-435 [7] was Active.
As to `CC(=O)O[C@H]1C(=O)[C@@]2(C)[C@H]([C@H](OC(=O)c3ccccc3)[C@]3(O)C[C@H](OC(=O)[C@H](O)[C@@H](NC(=O)c4ccccc4)c4ccccc4)C(C)=C1C3(C)C)[C@]1(OC(C)=O)CO[C@@H]1C[C@@H]2O`, the result in the test with MDA-MB-435 [8] was Active.

For the origin of these results see ChEMBL document CHEMBL1141811, “Remangilones A-C, new cytotoxic triterpenes from Physena madagascariensis” (J Nat Prod, 1999).
